Calls of active or inactive are those of the source. The calls are words filed in the database; no cut-off is given here.
Tests used:
Rattus norvegicus [1] = assay: Minimum effective dose for 100% interruption of pregnancy in rat when compound was administered perorally; IN-Inactive; type: functional, organism-based
Procedure, shortened: (§1)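 Pregnant rats given a single oral dose on day 10 of pregnancy, seven rats per group. MED, in mg/kg po, is the minimum dose giving 100% interruption of pregnancy.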

Rattus norvegicus [2] = assay: Minimum effective dose for 100% interruption of pregnancy in rat when compound was administered perorally; type: functional; procedure, shortened: as §1
Monkey [3] = assay: Effective dose for interruption of pregnancy in greater than 90% of the monkeys; type: functional, Cercopithecidae
Procedure, shortened: (§2)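 Pregnant monkeys dosed once daily on days 50–54 of pregnancy; group size two to six or more monkeys. Effective dose, in mg per monkey per day, is the dose interrupting pregnancy in more than 90% of monkeys.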

Monkey [4] = assay: Effect of compound on plasma level of cortisol in ACTH treated rhesus monkey when administered orally; type: functional; conditions: Cercopithecidae, in Macaca mulatta, po, read-out: MED
Rattus norvegicus [5] = assay: Effect of compound on plasma level of corticosterone in ACTH treated pseudopregnant rats when administered orally; type: functional; conditions: po, read-out: MED
Procedure, shortened: (§3)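 Pseudopregnant rats stimulated with ACTH; single oral dose, groups of seven rats. Plasma progesterone and corticosterone measured; MED in mg/kg po is the single dose giving a significant (p < 0.01) fall versus stimulated control levels.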

Rattus norvegicus [6] = assay: Effect of compound on plasma level of progesterone in ACTH treated pseudopregnant rats when administered orally; type: functional; conditions: po, read-out: MED; procedure, shortened: as §3
Monkey [7] = assay: Effective dose for interruption of pregnancy in greater than 90% of the monkeys; IN-Inactive; type: functional, organism-based; conditions: Cercopithecidae; procedure, shortened: as §2

| Compound | MED10 (Rattus norvegicus [2]) [mg/kg] | MED90 (Monkey [3]) [mg monkey-1 day-1] | other results |
| --- | --- | --- | --- |
| CC12CC[C@H]3[C@@H](CC[C@@]45OC4C(=O)CCC35C)[C@@H]1CCC2O (stereo partly specified) |  |  | MED10 (Rattus norvegicus [1]): inactive |
| CC12C[C@@H](C#N)C(=O)C=C1CCC1C2CCC2(C)C(O)CCC12 (stereo partly specified) | 1000 |  |  |
| CC12CC[C@H]3[C@@H](CC[C@@]45OC4C(=O)[C@H](C#N)CC35C)[C@@H]1CC[C@]2(C)O (stereo partly specified) | 500 | 250 | minimal effective dose (Monkey [4]): 10 mg/kg; minimal effective dose (Rattus norvegicus [5]): 50 mg/kg; minimal effective dose (Rattus norvegicus [6]): 500 mg/kg |
| CC12CC[C@H]3[C@@H](CC[C@@]45OC4(C)C(=O)[C@H](C#N)CC35C)[C@@H]1CCC2O (stereo partly specified) | 125 | >500 | minimal effective dose (Monkey [4]): 250 mg/kg; minimal effective dose (Rattus norvegicus [5]): 50 mg/kg; minimal effective dose (Rattus norvegicus [6]): 5 mg/kg |
| CC12CC[C@H]3[C@@H](CCC4CC(=O)[C@H](C#N)CC43C)[C@@H]1CCC2O (stereo partly specified) |  |  | MED10 (Rattus norvegicus [1]): inactive |
| CC12CCC3C(CC[C@@]45OC4c4oncc4CC35C)C1CC[C@]2(C)O (stereo partly specified) | >500 |  |  |
| CC1C[C@H]2[C@@H]3CCC(O)C3(C)CC[C@@H]2C2(C)C[C@@H](C#N)C(=O)C3O[C@]132 (stereo partly specified) | 12 | 500 |  |
| CC1CC2C3CCC(O)C3(C)CCC2C2(C)Cc3cnoc3C3O[C@]132 (stereo partly specified) | >500 |  |  |
| CC1(C)C2=CCC3C(CCC4(C)C3CC[C@]4(C)O)C2(C)Cc2cnoc21 (stereo partly specified) | 25 | >1000 |  |
| CC12O[C@]13CCC1C(CCC4(C)C1CC[C@]4(C)O)C3(C)Cc1cnoc12 (stereo partly specified) | 192 |  | MED90 (Monkey [7]): inactive |
| CC12CCC3C(CC[C@@]45OC4c4oncc4CC35C)C1CCC2O (stereo partly specified) | >500 |  |  |
| CC1(C)C(=O)[C@H](C#N)CC2(C)C1=CCC1C2CCC2(C)C1CC[C@]2(C)O (stereo partly specified) | 6 |  | MED90 (Monkey [7]): inactive |
| CC12CCC3C(CC[C@@]45OC4(C)c4oncc4CC35C)C1CCC2O (stereo partly specified) | >500 |  |  |
| CC12CC[C@H]3[C@@H](CC[C@@]45OC4C(=O)[C@H](C#N)CC35C)[C@@H]1CCC2O (stereo partly specified) | 500 | 1000 | minimal effective dose (Monkey [4]): 10 mg/kg; minimal effective dose (Rattus norvegicus [5]): 50 mg/kg; minimal effective dose (Rattus norvegicus [6]): 500 mg/kg |
| CC12CC[C@H]3[C@@H](CC[C@]45OC4C(=O)[C@@H](C#N)CC35C)[C@@H]1CCC2O (stereo partly specified) |  |  | MED10 (Rattus norvegicus [1]): inactive |
| CC12O[C@]13CC[C@@H]1[C@H](CCC4(C)[C@H]1CC[C@]4(C)O)C3(C)C[C@@H](C#N)C2=O (stereo partly specified) | 50 | 250 | minimal effective dose (Monkey [4]): 250 mg/kg; minimal effective dose (Rattus norvegicus [5]): 20 mg/kg; minimal effective dose (Rattus norvegicus [6]): 20 mg/kg |

Reference: ChEMBL document CHEMBL1122694, “Steroidogenesis inhibitors. 1. Adrenal inhibitory and interceptive activity of trilostane and related compounds” (1984)
